MPTP inh: permeability transition pore inhibition; 360,000 tested, 1.4% active; AID 602449; inhibition, % at 10 µM; isolated mouse mitochondria, Ca2+ swelling absorbance, 30 min;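 active means inhibition of 50% or more, scaled per plate between neutral and stimulator controls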;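 further: 0% = DMSO wells given calcium and 100% = 1 mM EGTA wells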
GRIN3A LBD mod: modulates the human NR3A ligand-binding domain; 340,000 tested, 2.5% active; NR3A LBD differential scanning fluorimetry, Tm shift; 0% = protein alone, 100% = glycine-bound protein; Tm shift relative to glycine control, % at 25 µM;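 active means melting temperature shift of at least 10% of the positive control shift, at one fixed dose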
EBI2 block: antagonists of human EBI2 receptor. EBI2 beta-arrestin recruitment, luminescence, 7a,25-OHC stimulated. inhibition, % at 5 µM. 360,000 tested, 0.81% active; in the data active means inhibition above about 38%;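 further: enzyme fragment complementation signal reports receptor beta-arrestin coupling in cells; 0% = agonist plus DMSO wells and 100% = wells without agonist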
SENP1 inh: SENP1 (human) catalytic domain inhibition | Q9P0U3 | AID 624204 | 360,000 tested, 0.21% active | inhibition, % at 10 µM | recombinant SENP1 catalytic domain, CyPet-SUMO1-YPet FRET cleavage;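 active means inhibition at least 30% at 10 µM, raw YFP signal under a set limit, fluorescence ratio 0.5 to 1.5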;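 further: 0% = enzyme with DMSO and 100% = no enzyme wells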
Target sequence (Q9P0U3 419-644 limits assumed): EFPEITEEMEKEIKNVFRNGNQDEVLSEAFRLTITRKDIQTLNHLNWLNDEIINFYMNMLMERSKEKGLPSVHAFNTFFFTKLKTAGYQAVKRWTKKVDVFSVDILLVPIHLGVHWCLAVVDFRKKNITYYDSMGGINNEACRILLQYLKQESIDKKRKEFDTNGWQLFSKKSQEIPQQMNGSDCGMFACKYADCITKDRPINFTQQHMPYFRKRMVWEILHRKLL
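Material: hSENP1 catalytic domain, recombinant; medium: Tris pH 8 with BME, BSA, NP40 and catalase; compound: single concentration of 10 µM compound, 0.5% DMSO final; technique: FRET read of cyan and yellow fluorescence; timing: 50 min enzyme reaction, room temperature, light-protected; reagent: SFCypet-SUMO1-SFYpet substrate at 25 nM; control set: no-enzyme low, enzyme-DMSO high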
Starred values were filed as active, the others as inactive. Rows were chosen to be rich in hits. Some 4.4% of all compounds tested hit in one or more screens of this group.

SMILES | MPTP inh | GRIN3A LBD mod | EBI2 block | SENP1 inh
COc1ccc2c(Cl)c(C(=O)N/N=C/c3ccc4c(c3)OCO4)sc2c1 | 4 | 19* | 3 | 0
CCC(=O)Nc1ccc(C(=O)N/N=C/c2ccc([N+](=O)[O-])cc2)cc1 | 0 | 16* | -11 | -5
CCN(CC)c1ccc(/C=C2\SC(=O)N(C(C)C)C2=O)o1 | 4 | 1 | 56* | -25
C(=N\N1CCN(C2c3ccccc3-c3ccccc32)CC1)/c1ccncc1 | 0 | -5 | 12 | 2
O=C(CC1C(=O)NC2CCCCC2N1C(=O)c1ccc(F)cc1)Nc1ccccc1 (stereo not drawn) | 0 | 1 | -6 | 0
CCc1nnc(NC(=O)c2sc3nc4cc(C)ccc4cc3c2N)s1 | 4 | 20* | 10 | 54
CCCCCC1CC(=O)NC1(C(=O)OCC)C(=O)OCC (stereo not drawn) | 1 | 0 | 2 | 0
COc1ccc(NC(=S)N2CCC(C(O)(c3ccccc3)c3ccccc3)CC2)cc1 | 0 | -7 | 21 | 0
COc1ccc(C(c2nnnn2C2CCCC2)N2CCC(C(N)=O)CC2)c(OC)c1 (stereo not drawn) | 1 | 14* | -6 | 3
COc1cc(NC(=O)c2csc(-c3ccncc3)n2)cc(C(=O)Nc2cccc(C(F)(F)F)c2)c1 | 2 | -1 | 21 | -2
COCCNC(=O)c1cc(-c2ccccc2)n(CC2CC(c3ccc(OC)cc3)=NO2)n1 (stereo not drawn) | 0 | 0 | 9 | 1
O=C(COC(=O)C1CCN(c2ccc(C(F)(F)F)cn2)CC1)Nc1cccc(F)c1 | 0 | 12* | 0 | -1
COc1ccc2ccccc2c1/C=N/NC(=O)c1sc(N)c(C#N)c1C | 2 | 17* | 4 | -30
O=C(NCc1cccc(Cl)c1)c1ccc(S(=O)(=O)Nc2cccc(C(F)(F)F)c2)cc1 | 4 | 28* | 6 | 1
Fc1ccc(C2=Nc3cccc4cccc(c34)N2)cc1 | 7 | 0 | -13 | -8
Cc1cc(C(=O)N/N=C/c2c(CO)cnc(C)c2O)c2ccccc2n1 | 2 | 1 | -10 | 12
COc1ccc(/C=N/NC(=O)c2ccc(CN3c4cccc5cccc(c45)S3(=O)=O)cc2)cc1 | 1 | 22* | 4 | -7
COc1ccc(NC(=O)c2ccco2)cn1 | -3 | -1 | -26 | -7
O=C(CNC(=O)Cc1ccccc1)NCc1cccc(C(F)(F)F)c1 | -2 | 0 | 8 | 1
COc1ccc(Nc2ccccc2N)cc1 | 4 | -2 | 7 | 34*
COc1cc(C)ccc1OCc1cc(C(=O)N2CCN(C)C[C@@H]2c2ccccc2)no1 | -2 | -13 | 3 | -3
COc1ccc(Nc2nc3ccccc3s2)cc1 | 2 | 29* | 8 | -1
COc1ccc(NC(=O)c2n[nH]c(=O)c3ccccc23)cc1S(=O)(=O)N1CCCCC1 | 4 | 26* | 6 | 2
CC1CCCC(NC(=O)CN(C)CC(=O)Nc2ccc(F)cc2)C1C (stereo not drawn) | -1 | 0 | -6 | 2
Cc1ccc(Nc2nnc(SCC(=O)c3ccc(O)cc3O)s2)cc1 | 2 | 26* | 12 | -4
SMILES | MPTP inh | GRIN3A LBD mod | EBI2 block | SENP1 inh
O=[N+]([O-])c1cc(Cl)cc2c1nc(NCCO)c1ccccc12 | 2 | 13* | 15 | 2
O=C(COC(=O)C1CCN(c2ccc(C(F)(F)F)cn2)CC1)Nc1ccc(Cl)cn1 | 1 | 0 | -5 | -2
CC[n+]1c(/C=C/c2ccc(OC)c(OC)c2)ccc2ccccc21 | 0 | 1 | 1 | 20
Cc1ccc(-c2cc(C(=O)N/N=C/C(Br)=C/c3ccccc3)n[nH]2)o1 | 0 | 29* | 12 | 1
CC1CCCC(C)N1C(=O)COC(=O)C1CCN(S(=O)(=O)c2c(Cl)cccc2Cl)CC1 (stereo not drawn) | -3 | 0 | -2 | -1
COc1ccc(C[C@@H]2OC3(C=CC(=O)C=C3)O[C@H]2Cc2ccc(OC)cc2)cc1 | -3 | 5 | 88* | 0
CCOC(=O)N1CCN(c2ccc(F)cc2[N+](=O)[O-])CC1 | 0 | 23* | 0 | 3
CCOC(=O)C1(CCOc2ccccc2)CCN(Cc2cccc(-n3cccn3)c2)CC1 | 12 | 1 | 2 | -2
